Results as given in ChEMBL document CHEMBL1122676, “2,3-Dimethyl-1,4-naphthoquinone derivatives as bioreductive alkylating agents with cross-linking potential” (1984).

Columns and labels:
Type in all cases: functional
Mus musculus [1] = assay: Compound was evaluated for anticancer activity against Sarcoma180 tumor bearing mice by measuring average weight (dose 2.5 mg/kg daily)
In short: (§1)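 Sarcoma 180 ascites-bearing CDF1 mice (~10^6 cells ip) dosed ip daily for 6 consecutive days starting 24 h after implantation, drug suspended with 20% aqueous Tween 80 in isotonic saline. Mice weighed during the experiment; percent body weight change from onset to end of therapy recorded as the toxicity index, average per group; 5–15 mice per value.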

Mus musculus [2] = assay: Compound was evaluated for anticancer activity against Sarcoma180 tumor bearing mice by measuring average weight (dose 10 mg/kg daily); in short: as §1
Mus musculus [3] = assay: Compound was evaluated for anticancer activity against Sarcoma180 tumor bearing mice by measuring T/C X 100 (dose 2.5 mg/kg daily)
In short: (§2)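 CDF1 mice given ~10^6 Sarcoma 180 ascites cells ip (from 7-day donor ascites, saline-diluted); compound as fine suspension in a few drops 20% aqueous Tween 80 made up in isotonic saline, 0.5 mL ip once daily for 6 days from 24 h post-implant. Survival time of treated vs vehicle-injected controls expressed as T/C × 100; 5–15 mice per value.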

Mus musculus [4] = assay: Compound was evaluated for anticancer activity against Sarcoma180 tumor bearing mice by measuring T/C X 100 (dose 5 mg/kg daily); in short: as §2
Mus musculus [5] = assay: Compound was evaluated for anticancer activity against Sarcoma180 tumor bearing mice by measuring average weight (dose 5 mg/kg daily); in short: as §1
Mus musculus [6] = assay: Compound was evaluated for anticancer activity against Sarcoma180 tumor bearing mice by measuring T/C X 100 (dose 10 mg/kg daily); in short: as §2
Mus musculus [7] = assay: Compound was evaluated for anticancer activity against Sarcoma180 tumor bearing mice by measuring T/C X 100 (dose 3.25 mg/kg daily); in short: as §2
Mus musculus [8] = assay: Compound was evaluated for anticancer activity against Sarcoma180 tumor bearing mice by measuring T/C X 100 (dose 7.5 mg/kg daily); in short: as §2
Mus musculus [9] = assay: Compound was evaluated for anticancer activity against Sarcoma180 tumor bearing mice by measuring average weight (dose 3.25 mg/kg daily); in short: as §1
Mus musculus [10] = assay: Compound was evaluated for anticancer activity against Sarcoma180 tumor bearing mice by measuring T/C X 100 (dose 15 mg/kg daily); in short: as §2
Mus musculus [11] = assay: Compound was evaluated for anticancer activity against Sarcoma180 tumor bearing mice by measuring average weight (dose 15 mg/kg daily); in short: as §1
Mus musculus [12] = assay: Compound was evaluated for anticancer activity against Sarcoma180 tumor bearing mice by measuring average weight (dose 7.5 mg/kg daily); in short: as §1

SMILES | Average weight (Mus musculus [1]) [%] | Average weight (Mus musculus [2]) [%] | T/C (Mus musculus [3]) | T/C (Mus musculus [4]) | Average weight (Mus musculus [5]) [%] | T/C (Mus musculus [6]) | T/C (Mus musculus [7]) | T/C (Mus musculus [8]) | Average weight (Mus musculus [9]) [%] | T/C (Mus musculus [10]) | Average weight (Mus musculus [11]) [%] | Average weight (Mus musculus [12]) [%]
CNC(=O)OCC1=C(COC(=O)NC)C(=O)c2ccccc2C1=O | 3.8 | -10 | 266 | 177 | -7.6 | 200 |  |  |  |  |  | 
O=C1C(CBr)=C(CBr)C(=O)c2ccccc21 |  |  |  |  |  |  | 165 | 130 | -8.8 | 140 | -14.1 | -14.3
O=C1C(CCl)=C(CCl)C(=O)c2ccccc21 |  |  |  |  |  |  | 100 | 158 | -15.1 | 122 | -15.6 | -10.3
CS(=O)(=O)OCC1=C(COS(C)(=O)=O)C(=O)c2ccccc2C1=O | 18.4 | -2 | 114 | 204 | 5.9 | 232 |  |  |  |  |  | 
O=C(NCCCl)OCC1=C(COC(=O)NCCCl)C(=O)c2ccccc2C1=O | 0 | -7.8 | 230 | 209 | -4.3 | 189 |  |  |  |  |  | 
O=C1C(CO)=C(CO)C(=O)c2ccccc21 |  |  |  |  |  |  | 55 | 51 | 10.8 | 37 | -9.9 | -14.3
CC1=C(C)C(=O)c2ccccc2C1=O |  |  |  |  |  |  | 104 | 78 | 1.4 | 103 | 0.5 | 1.3
Cc1ccc(S(=O)(=O)OCC2=C(COS(=O)(=O)c3ccc(C)cc3)C(=O)c3ccccc3C2=O)cc1 | 22.3 | 13.8 | 130 | 138 | 21 | 126 |  |  |  |  |  | 
